Results gathered from unrelated publications.
Compare with care: the assays were run in different laboratories.
Read-out: metabolic stability
Sample: liver microsomes

Compound	system	setting	compound remaining [%]
Cc1ncsc1-c1ccc(CNC(=O)[C@@H]2C[C@@H](O)CN2C(=O)[C@@H](NC(=O)CCCCCCCCCCNC(=O)O[C@H]2C[C@@H](C)C=C3C=C[C@H](C)[C@H](CC[C@@H]4C[C@@H](O)CC(=O)O4)[C@H]32)C(C)(C)C)cc1	mouse	1 µM, 45 min, pH 7.4	1.42
Cc1ccc2c(c1)nc(/C=C/c1cccc3cccnc13)n2-c1ccccc1	rat	1.5 µM, 5 min	75.4
O=C(Nc1ccc(S(=O)(=O)N2CCC(Cl)CC2)cc1)c1ccc([N+](=O)[O-])o1	mouse	1 µM, 1 h, pH 7.4	0.02
CS(=O)(=O)c1ccc(-c2cnc(N)c(-c3ccc(C(F)(F)F)nc3)c2)cc1	male CD-1 mouse	1 µM, 30 min	> 99
CCCn1nc(C(=O)N2CCCCC2)c2c1CCC(NCc1ccc(N3CCCCC3)cc1)C2 (stereo not shown)	mouse	10 µM, 1 h	47
Cc1ccc2c(c1)nc(CCc1cccc3cccnc13)n2-c1ccccc1	rat	1.5 µM, 45 min	0.05
CCCn1nc(C(=O)N2CCCCC2)c2c1CCC(N1CCc3ccccc3C1)C2 (stereo not shown)	mouse	10 µM, 1 h	< 25
N#Cc1ccc(C[C@@H](NC(=O)Nc2ccc(F)cc2)C(=O)NCC2(c3ccc(OC(F)(F)F)cc3)CC2)cc1	rat	10 µM, 30 min, pH 7.4	> 80
CCCn1nc(C(=O)N2CCCCC2)c2c1CCC(NCCN1CCCCC1)C2 (stereo not shown)	mouse	10 µM, 1 h	54
O=S(=O)(c1cccc2cccnc12)N1CC(c2nc(-c3ccc(F)cc3)no2)C1	mouse	10 min	74
